In brackets after ≈: the same amount, converted by molar mass.
Tests used:
Format in all cases: functional
[1] = system: Candida albicans; test: Antifungal activity against Candida albicans MY1055 after 48 hrs in presence of 10% bovine serum albumin; details: MY1055, 48 h
In short: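 Microtiter broth dilution MIC in Synthetic Complete medium with 10% bovine serum albumin added. Log-phase inoculum set by A600 to an absorbance of 0.0014. Titration started at 256 µg/mL. Cells grown 48 h and endpoints read visually.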

[2] = system: Cryptococcus neoformans; test: Antifungal activity against Cryptococcus neoformans MY2062 after 48 hrs
In short: (§1)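 Broth microdilution MIC in microtiter format. Organisms grown in Synthetic Complete defined medium. Log-phase cells adjusted by A600 to an initial inoculum absorbance of 0.0014. […] Growth inhibition scored at 24 and 48 h, with visual endpoints.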

[3] = system: Saccharomyces cerevisiae; test: Antifungal activity against Saccharomyces cerevisiae MY2214 after 48 hrs; in short: as §1
[4] = system: Aspergillus fumigatus; test: Antifungal activity against Aspergillus fumigatus MF5668 after 48 hrs; in short: as §1
[5] = system: Candida albicans; test: Antifungal activity against Candida albicans MY1055 after 48 hrs; details: MY1055, 48 h; in short: as §1

SMILES	MIC [1]	MIC [2]	MIC [3]	MIC [4]	MIC [5]
C[C@@H]1[C@H](O)[C@@H](C)/C=C/C=C/C=C/C=C/C=C/C=C/C=C/[C@H](O[C@@H]2O[C@H](C)[C@@H](O)[C@H](N)[C@@H]2O)C[C@@H]2O[C@](O)(C[C@@H](O)C[C@@H](O)[C@H](O)CC[C@@H](O)C[C@@H](O)CC(=O)O[C@H]1C)C[C@H](O)[C@H]2C(=O)O [AMPHOTERICIN B]	0.25 µg/mL	0.25 µg/mL (≈ 0.271 µM)	0.25 µg/mL (≈ 0.271 µM)	1 µg/mL (≈ 1.08 µM)	0.5 µg/mL (≈ 0.541 µM)
CC(=O)O[C@@H]1C[C@]2(CO)[C@H]3CCC4=C5C(=O)C[C@@H](C(C)C)[C@@]5(C)CC[C@@]4(C)[C@]3(C)CC[C@H]2C(C)(C)[C@H]1O[C@@H]1O[C@H](CO)[C@@H](O)[C@H](O)[C@H]1O [HYALODENDROSIDE B]	128 µg/mL	4 µg/mL (≈ 5.91 µM)	32 µg/mL (≈ 47.3 µM)	64 µg/mL (≈ 94.6 µM)	16 µg/mL (≈ 23.6 µM)
CC(=O)O[C@@H]1C[C@]2(CO)[C@H]3CCC4=C5C(=O)CC6[C@H](C)CO[C@@H](O)C56CC[C@@]4(C)[C@]3(C)CC[C@H]2C(C)(C)[C@H]1O[C@@H]1O[C@H](CO)[C@@H](O)[C@H](O)[C@H]1O (stereo not given in full) [HYALODENDROSIDE A]	128 µg/mL	> 256 µg/mL	128 µg/mL (≈ 181 µM)	> 256 µg/mL	128 µg/mL (≈ 181 µM)
